GC-A act – GC-A stimulated cGMP production enhancers – HEK293 GC-A cells, cGMP TR-FRET, EC30 ANP, primary screen; 370,000 compounds, 0.14% hits; activation, % at 10 µM; AID 1671463, 2021; 0% at EC30 ANP, 100% saturating ANP; in the data active = activation above about 40%
GASC-1 inh – inhibitors of GASC-1 histone demethylase, primary screen, biochemical, fluorescence, DELFIA europium. GST-JMJD2C(1-420) H3K9me3 demethylation. AID 2099, 2009. 330,000 compounds, 0.069% hits. Lysine-specific demethylase 4C (Homo sapiens), Q9H3R0. inhibition, % at 2.35 µM;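 active = more than half of a compound's replicate wells show inhibition beyond 50%, single wells judged on their own value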;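 note: signal counts dimethyl H3K9 product captured on neutravidin plate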
Target sequence (Q9H3R0 1-420 limits assumed): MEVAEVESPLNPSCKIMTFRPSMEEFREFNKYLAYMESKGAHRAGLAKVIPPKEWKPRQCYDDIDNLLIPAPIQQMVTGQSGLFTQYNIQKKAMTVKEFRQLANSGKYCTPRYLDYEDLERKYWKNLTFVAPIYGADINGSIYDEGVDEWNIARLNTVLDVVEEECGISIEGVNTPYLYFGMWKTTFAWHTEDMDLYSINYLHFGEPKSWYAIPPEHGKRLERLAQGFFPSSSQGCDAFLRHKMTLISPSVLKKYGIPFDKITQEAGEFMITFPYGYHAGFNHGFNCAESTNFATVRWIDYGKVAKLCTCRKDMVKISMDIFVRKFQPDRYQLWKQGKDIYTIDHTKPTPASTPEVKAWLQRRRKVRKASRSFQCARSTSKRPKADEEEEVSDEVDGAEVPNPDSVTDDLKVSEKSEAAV
Lipid droplet – inhibitors of hepatocyte lipid droplet formation, primary screen, imaging, high-throughput imaging, BODIPY stain; AML12 mouse hepatocytes, oleate lipid droplets; inhibition, % at 6.5 µM; 240,000 compounds, 0.4% hits;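 active = lipid droplet intensity inhibited by at least 50%, with more than 500 cells counted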
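Test system: AML12 hepatocytes (mouse); reagent: oleate loading, 100 µM; dosing: one dose, 6.5 µM compound; incubation: overnight exposure; signal: fluorescence imaging, 20x objective, two fields per well; read-out basis: % inhibition of corrected integrated BODIPY droplet signal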
aDG glyco act – activators of alpha-DG glycosylation, primary screen, uHTS, Pro5-aDG cells, AlphaScreen | 360,000 compounds, 0.22% hits | activation, % at 10 µM | AID 624168, 2012 | alpha-DG glycosylation AlphaScreen (IIH6); 0% Pro5, 100% B10-LARGE cell signal;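 active = activation of at least 8% versus controls, or a plate z-score of at least 8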;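 note: Pro5 are CHO cells carrying HIG-tagged alpha-DG that lacks glycosylation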
GC-B act – human GC-B receptor activators, primary screen, HEK293 GC-B cells, cGMP TR-FRET, EC30 CNP; activation, % at 10 µM; 0% at EC30 CNP, 100% saturating CNP; 370,000 compounds, 0.11% hits;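 active = activation at 10 µM reaching about 35% in either raw or pattern-adjusted values, limit read from the data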
GRIN3A LBD mod – binders of NR3A ligand-binding domain, primary screen, biophysical, differential scanning fluorimetry, uHTS; NR3A LBD differential scanning fluorimetry, Tm shift; 0% = protein alone, 100% = glycine-bound protein; Tm shift relative to glycine control, % at 25 µM; 340,000 compounds, 2.5% hits;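 active = melting temperature shift of at least 10% of the positive control shift, at one fixed dose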
Each line names hits and unclear results; the compound was inactive in the other large screens. Sampled rows, rich in hits. Any-hit rate of the full collection: about 3%.

O=C(CSc1nnc(-c2ccncc2)n1-c1ccccc1)Nc1cccc2ccccc12	none (no result: GASC-1 inh, Lipid droplet, aDG glyco act, GRIN3A LBD mod)
COc1cccc(NC(=O)N2CCCC(C(=O)Nc3ccccc3OC)C2)c1 (stereo not drawn)	none (no result: Lipid droplet)
COc1nc(-c2cccc([N+](=O)[O-])c2)nc2ccccc12	none
O=C(Nc1cccc(Cl)c1)O[C@@H]1CC[C@@]23CCCN2C(=O)CCC[C@H]3C1	none (no result: GASC-1 inh, Lipid droplet, aDG glyco act, GRIN3A LBD mod)
NC(=O)CSc1nc2scc(-c3ccc(Cl)cc3)c2c(=O)n1Cc1ccccc1	GRIN3A LBD mod 13
COC(=O)C1=C(C)N(Cc2cccc(C(F)(F)F)c2)C(=NCc2ccc3c(c2)OCO3)NC1c1ccccc1C(F)(F)F (stereo not drawn)	none (no result: GASC-1 inh, Lipid droplet, aDG glyco act, GRIN3A LBD mod)
CC(O)C(NS(=O)(=O)c1ccc(Cl)cc1)C(=O)OCC(=O)c1c[nH]c2ccccc12 (stereo not drawn)	none
COc1ccc(C2CC(=O)C(c3ccc(Cl)cc3)=CN2Cc2ccccc2)cc1 (stereo not drawn)	none (no result: GASC-1 inh, Lipid droplet, aDG glyco act, GRIN3A LBD mod)
Brc1ccc(CN2CCN(c3ncc(Cc4ccccc4)cn3)CC2)cc1	none (no result: GASC-1 inh, Lipid droplet, aDG glyco act, GRIN3A LBD mod)
CCOCCCNC(=O)C1(O)c2ccccc2NC(=O)N1c1ccc(Cl)cc1 (stereo not drawn)	GRIN3A LBD mod 12.0
Nc1nc2c(-c3ccc(Br)cc3)nnn2c2ccccc12	GRIN3A LBD mod 37
Nc1ccc(C(=O)N/N=C/c2ccc(N3CCOCC3)s2)cc1	GRIN3A LBD mod 11 (no result: Lipid droplet)
O=C(Nc1cccc(Cl)c1)C1C2CCC3C(CCC21)C3(Cl)Cl (stereo not drawn)	GRIN3A LBD mod 14.0
O=c1[nH]c(NNC(=S)NCc2ccccc2)nc2c1C1(CCCCC1)Cc1ccccc1-2	GRIN3A LBD mod 25.5
C/C(=N\Nc1cc(C)nc(-c2ccccc2O)n1)c1ccccc1	GRIN3A LBD mod 14
Cc1ccc2nc(-c3ccc(NC(=O)CSc4nnc(-c5cccc(Cl)c5)n4Cc4ccco4)cc3)sc2c1	none (no result: GASC-1 inh, Lipid droplet, aDG glyco act, GRIN3A LBD mod)
CCOc1ccc(S(=O)(=O)Nc2cc(SCC(=O)O)c(O)c3ccccc23)cc1	GASC-1 inh inconclusive, aDG glyco act 3.9
CC1(C(=O)Nc2ccc(F)c(Cl)c2)Cc2c(-c3ccc(C(N)=O)cc3)ccnc2O1 (stereo not drawn)	none (no result: GASC-1 inh, Lipid droplet, GRIN3A LBD mod)
Cc1ccc(-c2nnn3c2nc(NC(C)C)c2ccccc23)cc1	GRIN3A LBD mod 23
Cc1ccc(C(=O)Nc2ccc(C(=O)N/N=C/c3c[nH]c4ccccc34)cc2)cc1	GRIN3A LBD mod 31
COc1ccc(C(=O)C2CCN(c3ncnc4sccc34)CC2)cc1	none (no result: GASC-1 inh, Lipid droplet, aDG glyco act, GRIN3A LBD mod)
O=C(Nc1cc(S(=O)(=O)Nc2ccc(Cl)cc2)ccc1O)c1ccc(S(=O)(=O)N2CCCCCC2)cc1	GRIN3A LBD mod 29.6
O=[N+]([O-])c1ccc(Nc2ccc(Cl)cc2)nc1	GRIN3A LBD mod 11
CCOc1ccc(-n2cc(C(=O)N3CCC(C)CC3)c3cc(OC)c(OC)cc3c2=O)cc1	aDG glyco act 7.5 (no result: Lipid droplet)
O=C(CNc1ccccc1)N/N=C/c1c[nH]c2ccccc12	none
CCCCCCCCCCOC(=O)Cn1c(COc2ccc(OC)cc2)[n+](C)c2ccccc21	none (no result: GC-A act, GC-B act)
Cc1nn(-c2ccccc2)c(Cl)c1/C=N/NC(=O)c1ccccc1NS(=O)(=O)c1cccs1	GRIN3A LBD mod 16
Nc1nonc1-n1nnc(C(=O)N/N=C/c2ccoc2)c1CSc1ccccc1	GRIN3A LBD mod 16 (no result: GC-A act, GC-B act)
O=C(N/C(=C/c1cccc([N+](=O)[O-])c1)C(=O)N1CCCCC1)c1cccs1	none
COc1ccc(-c2cc3ccc(O)cc3oc2=O)cc1OC	GASC-1 inh inconclusive
FC(F)Oc1ccc(NC(=S)NC2CCSc3ccccc32)cc1 (stereo not drawn)	GRIN3A LBD mod 17.4
CN(/N=C\c1ccc(O)c(O)c1)c1nc(-c2ccccc2)cc(-c2ccccc2)n1	GRIN3A LBD mod 21 (no result: Lipid droplet)
O=C(N/N=C/c1ccccc1O)C(=O)N1CCCCCC1	GRIN3A LBD mod 11
CC(C)C(=O)Nc1cccc(NC(=S)NC(=O)c2ccccc2Cl)c1	none (no result: Lipid droplet)
CC1(c2ccc(OC(F)F)cc2)NC(=O)N(CC(=O)Nc2ccccc2)C1=O (stereo not drawn)	none
CCOC(=O)c1sc(NC(=O)CN2CCN(c3ccccc3)CC2)nc1C	none
Nc1ccc(-c2nc3c(ccc4ccccc43)[nH]2)cc1	GRIN3A LBD mod 11
O=[N+]([O-])c1ccc(-c2nc(Nc3ccc(O)cc3)c3ccccc3n2)cc1	GRIN3A LBD mod 22.9
CN(C)S(=O)(=O)c1cc(C(=O)NCC2CCCO2)c(Cl)cc1Cl (stereo not drawn)	GRIN3A LBD mod 18
Cc1ccccc1NC(=S)NCc1ccc2[nH]c3c(c2c1)CCCC3	none
O=C1CSc2ccc(C(=O)Nc3cccc(S(=O)(=O)Nc4ccc(Br)cc4)c3)cc2N1	GRIN3A LBD mod 28 (no result: Lipid droplet)
CCOC(=O)c1c(C)[nH]c(C(=O)OCC(=O)Nc2sccc2C(N)=O)c1C	GRIN3A LBD mod 28.6 (no result: Lipid droplet)
O=C(CCN1C(=O)/C(=C/c2ccccc2)SC1=S)NCCc1ccc(O)cc1	GRIN3A LBD mod 17 (no result: GC-A act, GC-B act)
Cc1ccc(NC(=O)CN(C)C(=O)C2CC(=O)N(Cc3ccccc3)C2)cc1 (stereo not drawn)	none
COC(=O)c1cc(COC(=O)CNC(=O)c2ccc(Br)cc2)oc1C	none (no result: Lipid droplet)
CCN(CC)S(=O)(=O)c1ccc(Oc2ccccc2)cc1	GRIN3A LBD mod 13
O=C(CN1C(=O)NC2(CCCC2)C1=O)N1CCN(S(=O)(=O)c2cccc(F)c2)CC1	GRIN3A LBD mod 15.9
CCOc1ccc(Nc2nc(N)c3ccccc3n2)cc1	GRIN3A LBD mod 28 (no result: Lipid droplet)
COc1ccc(OCC(=O)N/N=C/C(C)=C/c2ccco2)c(Br)c1	GASC-1 inh 67
COc1ccc(CN(C2CCCC2)S(=O)(=O)c2cc(Br)ccc2Br)c(OC)c1	none (no result: GASC-1 inh, Lipid droplet, aDG glyco act, GRIN3A LBD mod)
CC(C)CCNc1nc(-c2ccco2)c2c(c1C#N)CCCC2	GC-B act 36
Cc1cc([N+](=O)[O-])c2[nH]c(C(=O)N/N=C/c3ccccc3C(=O)O)c(-c3ccccc3)c2c1	GRIN3A LBD mod 29 (no result: Lipid droplet)
CCOc1ccc(NC(=O)c2ccccc2NC(=O)CNC2CCCC(C)C2C)cc1 (stereo not drawn)	GRIN3A LBD mod 13 (no result: Lipid droplet)

High-throughput results: PubChem BioAssay, several laboratories
